# Results gathered from unrelated publications.
# Lines come from different studies, so protocols differ.
# Cell line: WI-38
# Read-out: cell growth or viability
SMILES,assay,conditions,endpoint,value
CS(=O)(=O)CCNCc1ccc(-c2ccc3ncnc(Nc4ccc(OCc5cccc(F)c5)c(Cl)c4)c3c2)o1,MTT,72 h,EC50,32 µM
COc1cc(Nc2nc(C#N)cc3c(-c4ccccc4)n[nH]c23)cc(OC)c1OC,MTS,48 h,IC50,> 10 µM
Cc1cccc(-n2ncc(Br)c(Br)c2=O)c1,resazurin,96 h,IC50,2.61 µM
c1ccc(CNCc2cc3c(-c4ccccc4)n[nH]c3c(Nc3ccccc3)n2)cc1,MTS,48 h,IC50,8.2 µM
C#CCOc1cc(C(=O)Nc2cc(OCCN)c3ccccc3n2)nc(C(=O)Nc2cc(OCCN)c3ccccc3n2)c1,ATP luminescence,72 h,IC50,4 µM
C=C(c1ccc(C(=O)O)cc1)c1cc2c(cc1C)C(C)(C)CCC2(C)C,MTT,72 h,EC50,76 µM
CN(C)CCCOc1cc(NC(=O)c2cccc(C(=O)Nc3cc(OCCCN(C)C)c4ccccc4n3)n2)nc2ccccc12,ATP luminescence,72 h,IC50,2.1 µM
N#Cc1cc2c(-c3ccccc3)n[nH]c2c(Nc2ccccc2)n1,MTS,48 h,IC50,> 10 µM
CN(C)CCCOc1cc(NC(=O)c2cc(Cl)cc(C(=O)Nc3cc(OCCCN(C)C)c4ccccc4n3)n2)nc2ccccc12,ATP luminescence,72 h,IC50,3.6 µM
Cc1nc(Nc2ncc(C(=O)Nc3c(C)cccc3Cl)s2)cc(N2CCN(CCO)CC2)n1,MTT,72 h,EC50,0.7 µM
